The source made the active and inactive calls. The calls are words filed in the database; no cut-off is given here.

For test [1], the system named is Rattus norvegicus. The experiment in a line: Antihyperglycemic activity in Charles Foster/Wistar albino rat assessed as reduction in blood glucose level at 100 mg/kg, po administered 30 mins before sucrose challenge. Format: functional. The gist of the method: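 Male Charles Foster/Wistar rats, 160 ± 20 g, fasted 16 h; animals with glucose 60–80 mg/dl used, 5–6 per group. Given 100 mg/kg orally as suspension in 1.0% gum acacia (controls vehicle alone). Sucrose 10.0 g/kg orally 30 min later. Glucometer readings at 30, 60, 90, 120 min. Percent activity derived from AUC of treated versus control groups.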

The subject of test [2] is Rattus norvegicus. Nature of the test: Antihyperglycemic activity against sucrose challenged streptozotocin-induced diabetic Sprague-Dawley albino rat assessed as reduction in blood glucose level at 100 mg/kg, po administered 30 mins before sucrose challenge measured after 5 hrs. In kind it is functional. The gist of the method:
(§1)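 Male Sprague Dawley rats, 160 ± 20 g, fasted overnight, given streptozotocin 60 mg/kg ip in 100 mM citrate pH 4.5. Rats with glucose 144–270 mg/dl at 48 h count as diabetic, 5–6 per group. Dosed 100 mg/kg orally in 1.0% gum acacia. Sucrose 2.5 g/kg given 30 min later. Glucose read at 30–300 min and 24 h. Non-responders excluded.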

Test [3] deals with Rattus norvegicus. Nature of the test: Antihyperglycemic activity against sucrose challenged streptozotocin-induced diabetic Sprague-Dawley albino rat assessed as reduction in blood glucose level at 100 mg/kg, po administered 30 mins before sucrose challenge measured after 24 hrs. Format: functional. Put shortly:
as §1

The target of test [4] is T1, Tyrosine-protein phosphatase non-receptor type 1 (Homo sapiens, UniProt P18031).
T1 sequence (P18031 whole entry): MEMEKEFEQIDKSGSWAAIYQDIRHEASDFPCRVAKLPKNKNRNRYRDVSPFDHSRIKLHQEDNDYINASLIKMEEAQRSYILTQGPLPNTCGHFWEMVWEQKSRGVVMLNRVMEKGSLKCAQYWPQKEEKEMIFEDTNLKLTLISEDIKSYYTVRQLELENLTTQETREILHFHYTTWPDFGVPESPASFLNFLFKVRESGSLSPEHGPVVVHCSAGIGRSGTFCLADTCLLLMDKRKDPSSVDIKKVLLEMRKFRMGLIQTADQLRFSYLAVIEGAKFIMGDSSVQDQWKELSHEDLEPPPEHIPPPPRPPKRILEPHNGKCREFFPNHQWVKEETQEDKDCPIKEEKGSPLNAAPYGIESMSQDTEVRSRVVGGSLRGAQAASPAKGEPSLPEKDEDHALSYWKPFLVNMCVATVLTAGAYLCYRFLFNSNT
Nature of the test: Inhibition of protein tyrosine phosphatase-1B at 10 uM incubated for 10 mins using pNPP substrate in presence of 0.01% Triton X-100 by modified Goldstein method. The gist of the method:
(§2)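 PTP-1B: compound preincubated 10 min with enzyme, with or without 0.01% Triton X-100. Then 10 mM pNPP in 50 mM HEPES pH 7.0 with 1 mM DTT and 2 mM EDTA, 30 min at 37 °C. Stopped with 0.1 N NaOH; absorbance read at 410 nm. p-Nitrophenolate calculated using ε 1.78 × 10⁴ M⁻¹cm⁻¹. Sodium orthovanadate used as reference.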

For test [5], the target named is T1, Tyrosine-protein phosphatase non-receptor type 1. The experiment in a line: Inhibition of protein tyrosine phosphatase-1B at 10 uM incubated for 10 mins using pNPP substrate in absence of Triton X-100 by modified Goldstein method. Put shortly:
as §2

In test [6] the target is T2, Tyrosine-protein phosphatase non-receptor type 1 (Homo sapiens) (UniProt P18031).
T2 sequence (whole entry): T1 sequence (P18031 whole entry)
The experiment in a line: Inhibition of protein tyrosine phosphatase-1B at 10 uM incubated for 10 mins using pNPP substrate by modified Goldstein method. More on the design: Activity: scale not given: the % may be the effect or the level left. Put shortly:
as §2

Test [7] deals with Dipeptidyl peptidase 4 (Homo sapiens) (UniProt P27487). The experiment in a line: Inhibition of DPP4 assessed as rate of substrate cleavage using Gly-Pro-AMC substrate by spectrofluorometry. Put shortly:
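DPP-IV activity read by fluorescence at 37 °C, excitation 355 nm and emission 460 nm. Initial rate calculated over the first 15 min as increase in fluorescence intensity.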

Test [8] is filed under the species Mus musculus. Nature of the test: Antihyperglycemic activity in C57BL/Ks db/db mouse assessed as reduction in blood glucose level measured after 3 days relative to control. Format: functional.

Sequence of Dipeptidyl peptidase 4 (Homo sapiens) (P27487 whole entry, looked up): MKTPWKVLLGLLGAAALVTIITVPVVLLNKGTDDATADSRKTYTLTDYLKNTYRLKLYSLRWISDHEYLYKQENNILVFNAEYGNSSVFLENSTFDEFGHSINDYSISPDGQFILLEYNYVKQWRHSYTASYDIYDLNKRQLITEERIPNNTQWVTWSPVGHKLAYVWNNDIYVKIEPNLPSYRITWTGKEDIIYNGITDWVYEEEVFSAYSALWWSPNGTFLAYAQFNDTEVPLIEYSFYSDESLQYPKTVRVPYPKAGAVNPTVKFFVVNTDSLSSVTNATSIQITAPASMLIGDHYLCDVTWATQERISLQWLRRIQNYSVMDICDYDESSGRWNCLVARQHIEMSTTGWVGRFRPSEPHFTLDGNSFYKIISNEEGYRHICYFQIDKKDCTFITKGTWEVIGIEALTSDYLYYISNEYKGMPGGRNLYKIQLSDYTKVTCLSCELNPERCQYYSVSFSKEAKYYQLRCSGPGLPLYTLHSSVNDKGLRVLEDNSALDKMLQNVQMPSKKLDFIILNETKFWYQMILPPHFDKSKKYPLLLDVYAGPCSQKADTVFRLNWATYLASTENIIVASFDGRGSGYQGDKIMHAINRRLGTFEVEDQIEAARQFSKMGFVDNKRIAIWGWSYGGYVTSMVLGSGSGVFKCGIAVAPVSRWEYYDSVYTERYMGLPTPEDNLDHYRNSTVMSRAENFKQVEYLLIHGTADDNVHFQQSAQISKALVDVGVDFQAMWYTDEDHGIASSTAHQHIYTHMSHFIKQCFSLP

As to `COc1ccc(-c2cc(-c3ccccc3)no2)c(OCCN(C)C)c1`, the figures for the inhibition in vivo at 100 mg/kg in test [1], in test [2] and in test [3] were 16.8%, 15.3% and 15.9%, respectively. Besides, the IC50 (usually the concentration that inhibits the measured activity by half) amounted to 24.3 µM in test [4] and 24.2 µM in test [5]. Also, the inhibition (as a rule, the share of the control response that was lost under treatment) in test [6] came out at 33.5%.
Consider `COc1ccc(-c2cc(-c3ccccc3)no2)c(OCCN(C(C)C)C(C)C)c1`, for which the inhibition in vivo (usually the share of the control response that was lost under treatment) at 100 mg/kg in test [1] is 21.7%; in test [2], 11.4%; in test [3] it was 9.7%. Also, the IC50 in test [4] is 5.44 µM; in test [5], 5.5 µM. Also, in test [6], the inhibition came to 89.4%. Moreover, in test [7], the inhibition result was “inactive”.
Take `COc1ccc(-c2cc(-c3ccccc3)no2)c(OCCCN(C)C)c1`: in test [1], the inhibition in vivo at 100 mg/kg was 11.8%. Also, the half-inhibitory concentration (IC50) in test [4] and in test [5] was 25.3 µM in each case. The compound further gave an inhibition in test [6] of 22.3%.
Regarding `CCOC(=O)CCCOc1cc(OC)ccc1-c1cc(-c2ccccc2)no1`, in test [1], the inhibition in vivo at 100 mg/kg turned out to be 4.6%. For the same compound, the IC50 in test [4] and in test [5] was 26.7 µM throughout. Further, in test [6], the inhibition was 20.1%.
Turning to `CCCCN(C)CCCOc1cc(OC)ccc1-c1cc(-c2ccccc2)no1`, the inhibition in vivo at 100 mg/kg in test [1] came out at 15%; in test [2], 12.6%; in test [3] it was 14.2%. In addition, the IC50 in test [4] is 37.5 µM; in test [5] it was 37.3 µM. This compound also returned an inhibition in test [6] of 14.4%.
As to `COc1ccc(-c2cc(-c3ccccc3)no2)c(OCCN2CCOCC2)c1`, the inhibition in vivo at 100 mg/kg in test [1] is 2.8%. Besides, the IC50 in test [4] is 2.61 µM; in test [5], 2.5 µM. In test [6], this compound returned an inhibition of 82.9%.
With `CCOC(=O)COc1cc(OC)ccc1-c1cc(-c2ccccc2)no1`, in test [1], the inhibition in vivo at 100 mg/kg amounted to 10.4%. Further, the IC50 in test [4] worked out at 5.35 µM; in test [5], 5.25 µM. In addition, in test [6], the inhibition came out at 79.3%.
For `COc1ccc(-c2cc(-c3ccccc3)no2)c(O)c1` the same measures were 9.8%, 27.6 µM, 27.5 µM and 21.8%.
On to `CN(C)C(=N)NC(=N)N` [METFORMIN], for which the inhibition in vivo at 100 mg/kg stood at 12.9% in test [1] and 20.2% in test [3]. The “inhibition (INH)” value in test [8] stood at 11.2%.
Turning to `COc1ccc(Cl)cc1C(=O)NCCc1ccc(S(=O)(=O)NC(=O)NC2CCCCC2)cc1` [GLYBURIDE], the inhibition in vivo at 100 mg/kg was 33.9% in test [1] and 32.8% in test [2]. The “inhibition (INH)” value in test [8] is 13.6%.
As for `COc1ccc(-c2cc(-c3ccccc3)no2)c(OCC(O)CN2CCCCC2)c1` (stereo not drawn), the inhibition in vivo at 100 mg/kg in test [1] is 17%; in test [2], 15.8%; in test [3], 16.8%. The 50% inhibitory concentration (IC50) in test [4] is 3.31 µM; in test [5], 6.8 µM. Moreover, in test [6], the Activity was 85.9%.
For the compound `COc1ccc(-c2cc(-c3ccccc3)no2)c(OCC2CO2)c1` (stereo not drawn), in test [1], the inhibition in vivo at 100 mg/kg is 10.7%. Further, the IC50 worked out at 31.3 µM in test [4] and 31.1 µM in test [5]. This compound also gave an Activity in test [6] of 11.8%.
For `COc1ccc(-c2cc(-c3ccccc3)no2)c(OCC(=O)O)c1` the same measures were 11.7%, 9.3 µM, 9.1 µM and 75.2%.
Regarding `COc1ccc(-c2cc(-c3ccccc3)no2)c(OCCCCl)c1`, the inhibition in vivo at 100 mg/kg in test [1] was determined as 9.24%. The half-inhibitory concentration (IC50) in test [4] is 56.9 µM; in test [5] it was 56.8 µM. Also, the inhibition in test [6] was 9%.
Turning to `COc1ccc(-c2cc(-c3ccccc3)no2)c(OCCCN2CCCC2)c1`, the inhibition in vivo at 100 mg/kg turned out to be 21.2% in test [1], 13.4% in test [2] and 11.2% in test [3]. Moreover, the figures for the IC50 in test [4] and in test [5] were 3.46 µM and 3.5 µM, respectively. For the same compound, the inhibition in test [6] stood at 82.7%. Also, the inhibition entry in test [7] is “inactive”.
In the case of `CCN(CC)CCCOc1cc(OC)ccc1-c1cc(-c2ccccc2)no1`, the inhibition in vivo at 100 mg/kg in test [1] amounted to 14.3%; in test [2], 7.8%; in test [3], 9.2%. The IC50 turned out to be 28.2 µM in test [4] and 28 µM in test [5]. In test [6], this compound showed an inhibition of 21.8%.
As to `Cc1ccc(S(=O)(=O)NC(=O)NN2CC3CCCC3C2)cc1` (stereo not drawn) [GLICLAZIDE], the inhibition in vivo at 100 mg/kg in test [1] worked out at 44.8%; in test [2], 27.7%. Besides, the “inhibition (INH)” value in test [8] was determined as 17.4%.
On to `COc1ccc(-c2cc(-c3ccccc3)no2)c(OCCCC(=O)O)c1`, for which the figures for the inhibition in vivo at 100 mg/kg in test [1], in test [2] and in test [3] were 14.2%, 14.9% and 14.2%, respectively. Further, the IC50 amounted to 22.4 µM in test [4] and 22.3 µM in test [5]. Moreover, the Activity in test [6] was 24.4%.
For the compound `CCN(CC)CC(O)COc1cc(OC)ccc1-c1cc(-c2ccccc2)no1` (stereo not drawn), the inhibition in vivo at 100 mg/kg in test [1] is 13.8%; in test [2] it was 11.6%; in test [3], 11.4%. For the same compound, the IC50 in test [4] is 6.89 µM; in test [5], 4.3 µM. In test [6], this compound displayed an Activity of 82.8%.
Take `COc1ccc(-c2cc(-c3ccccc3)no2)c(OCCCN2CCCCC2)c1`: the figures for the inhibition in vivo at 100 mg/kg in test [1], in test [2] and in test [3] were 20.8%, 14.7% and 15%, respectively. For the same compound, the 50% inhibitory concentration (IC50) in test [4] came out at 4.42 µM; in test [5], 4.4 µM. The inhibition in test [6] turned out to be 89.5%. In addition, in test [7], the inhibition entry is “inactive”.

The record behind these values is ChEMBL document CHEMBL1781977, “Design and synthesis of 3,5-diarylisoxazole derivatives as novel class of anti-hyperglycemic and lipid lowering agents” (Bioorg Med Chem, 2009).
